Measured values published in ChEMBL document CHEMBL1123566, “Synthesis and cardiac electrophysiological activity of 2- and 3-[(substituted phenyl)alkyl]quinuclidines. Structure-activity relationships” (1987).
“And” between values parts separate entries of the source, which are not always exact repeats. Identical values can stand only once.

Legend:
[1] = organism: Canis familiaris; test: In vitro electrophysiological evaluation in canine cardiac occurred is 100 uM; assay type: functional; conditions: Canis lupus familiaris; Heart
[2] = organism: Canis familiaris; test: In vitro electrophysiological evaluation in canine cardiac ventricular muscle reported as % change for the functional refractory period (FRP) at 10 uM at concentration range of 0.1-100 uM; design: species or system Canis lupus familiaris, Muscle tissue
In short: (§1)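 Canine right ventricle and papillary muscle strips in oxygenated Tyrode's solution, fitted with stimulating and recording electrodes. The extra-stimulus conduction-interval method was adapted for in vitro use. FRP and CT were read from a conduction-interval curve before and after various compound concentrations, and expressed as percent change from control. Compounds were taken from 10 mM deionized-water stock into Tyrode's. Each strip was used once as its own control.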

[3] = organism: Canis familiaris; test: In vitro electrophysiological evaluation in canine cardiac ventricular muscle reported as maximum % change for functional refractory period (FRP) at 0.1-100 uM concentration range; concentration at which it occurred is 100 uM; design: species or system Canis lupus familiaris, Muscle tissue; in short: as §1
[4] = organism: Canis familiaris; test: In vitro electrophysiological evaluation in canine cardiac ventricular muscle reported as maximum % change for functional refractory period (FRP) at 1-100 uM concentration range; concentration at which it occurred is 100 uM; design: species or system Canis lupus familiaris, Muscle tissue; in short: as §1
[5] = organism: Canis familiaris; test: In vitro electrophysiological evaluation in canine cardiac ventricular muscle reported as maximum % change for conduction time(CT) at 0.1-100 uM concentration range; concentration at which it occurred is 100 uM; assay type: functional, Canis lupus familiaris, Muscle tissue; in short: as §1
[6] = organism: Canis familiaris; test: In vitro electrophysiological evaluation in canine cardiac ventricular muscle reported as % change for the functional refractory period (FRP) at 10 uM at concentration range of 1-100 uM; design: species or system Canis lupus familiaris, Muscle tissue; in short: as §1
[7] = organism: Canis familiaris; test: In vitro electrophysiological evaluation in canine cardiac Purkinje fibres reported as % change for action potential duration at a concentration of 10 uM; assay type: functional, Canis lupus familiaris, Purkinje fiber
In short: (§2)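 Canine cardiac Purkinje fibres, intracellular microelectrode recording, paced at a basic cycle length of 1 s. APD95 and Vmax read simultaneously. Compound: 10 mM stock in deionized water, diluted into Tyrode's solution, tested over the stated concentration range. Each fibre used once as its own control. Result is % change from control, given at 10 µM or as the maximum with its concentration. M = <10% decrease or an increase in Vmax.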

[8] = organism: Canis familiaris; test: In vitro electrophysiological evaluation in canine cardiac ventricular muscle reported as maximum % change for conduction time(CT) at 0.1-100 uM concentration range; Minimal (<10% decrease or increase in CT).; assay type: functional, Canis lupus familiaris, Muscle tissue; in short: as §1
[9] = organism: Canis familiaris; test: In vitro electrophysiological evaluation in canine cardiac ventricular muscle reported as % change for conduction time(CT) at 10 uM at 1-100 uM concentration range; Minimal (<10% decrease or increase in CT).; assay type: functional, Canis lupus familiaris, Muscle tissue
[10] = organism: Canis familiaris; test: In vitro electrophysiological evaluation in canine cardiac Purkinje fibres reported as % change for action potential duration at 10 uM at 1-100 uM concentration range; assay type: functional, Canis lupus familiaris, Purkinje fiber; in short: as §2
[11] = organism: Canis familiaris; test: In vitro electrophysiological evaluation in canine cardiac Purkinje fibres reported as percent change Vmax at 10 uM at concentration range of 1-100 uM; assay type: functional; conditions: Canis lupus familiaris, Purkinje fiber; in short: as §2
[12] = organism: Canis familiaris; test: In vitro electrophysiological evaluation in canine cardiac ventricular muscle reported as maximum % change for conduction time(CT) at 1-100 uM concentration range; concentration at which it occurred is 100 uM; assay type: functional, Canis lupus familiaris, Muscle tissue; in short: as §1
[13] = organism: Canis familiaris; test: In vitro electrophysiological activity in canine cardiac occurred is 100 uM.; assay type: functional, Canis lupus familiaris, Heart
[14] = organism: Canis familiaris; test: In vitro electrophysiological activity in canine cardiac occurred is 10 uM.; assay type: functional, Canis lupus familiaris, Heart
[15] = organism: Canis familiaris; test: In vitro electrophysiological evaluation in canine cardiac ventricular muscle reported as % change for conduction time(CT) at 10 uM at 0.1-100 uM concentration range; Minimal (<10% decrease or increase in CT).; assay type: functional, Canis lupus familiaris, Muscle tissue

CCOC(=O)C(CC1C(=O)C2CCN1CC2)C(=O)c1ccc(Cl)c(NS(C)(=O)=O)c1.Cl (stereo not given) was tested, and the Vmax [1] was -19% and -21%, the FRP [2] was 5% and -7% and 6% and the FRP [3] was 12% and 5% and 14%. It also gave an FRP [4] of 15%, a CT [5] of 12% and an FRP [6] of 10%. It also gave an APD95 [7] of 9%, a CT [8] of under 10% and a CT [9] of under 10%. The APD95 [10] was -4%, the Vmax [11] was -11% and -10% and the CT [12] was 14%. The APD95 [13] was -16%, the APD95 [14] was 9% and the CT [15] was under 10%.
